Source: ChEMBL document CHEMBL1140161, “Structure-activity relationships in 1,4-benzodioxan-related compounds. 9. From 1,4-benzodioxane to 1,4-dioxane ring as a promising template of novel alpha1D-adrenoreceptor antagonists, 5-HT1A full agonists, and cytotoxic agents” (J Med Chem, 2008)
Active and inactive are the calls of the source. The calls are words filed in the database; no cut-off is given here.

How the values were obtained:
[1] = molecular target: T1, Alpha-1B adrenergic receptor (Homo sapiens, UniProt P35368); experiment: Displacement of [3H]prazosin from human cloned Alpha-1B adrenoceptor expressed in CHO cells; type: cell-based
T1 sequence (P35368 whole entry): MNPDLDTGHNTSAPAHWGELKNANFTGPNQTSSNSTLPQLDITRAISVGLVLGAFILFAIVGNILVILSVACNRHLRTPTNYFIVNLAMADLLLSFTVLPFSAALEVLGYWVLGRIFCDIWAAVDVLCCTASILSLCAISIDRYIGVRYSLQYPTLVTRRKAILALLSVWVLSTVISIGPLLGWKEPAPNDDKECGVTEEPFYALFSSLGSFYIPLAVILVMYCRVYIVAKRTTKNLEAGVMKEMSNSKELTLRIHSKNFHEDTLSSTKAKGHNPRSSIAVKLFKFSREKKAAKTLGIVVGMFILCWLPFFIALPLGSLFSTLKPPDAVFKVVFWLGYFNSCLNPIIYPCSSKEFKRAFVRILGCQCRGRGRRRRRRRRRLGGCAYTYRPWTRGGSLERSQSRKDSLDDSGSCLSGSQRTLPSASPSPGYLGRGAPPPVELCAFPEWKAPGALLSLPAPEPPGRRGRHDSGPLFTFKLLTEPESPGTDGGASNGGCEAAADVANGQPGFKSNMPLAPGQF
Outline: (§1)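 [3H]prazosin binding to cloned human α1-adrenoceptor subtypes expressed in CHO cell membranes. Affinity reported as pKi for each subtype.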

[2] = molecular target: T2, Alpha-1D adrenergic receptor (Homo sapiens, UniProt P25100); experiment: Displacement of [3H]prazosin from human cloned alpha1D adrenoceptor expressed in CHO cells; type: cell-based; outline: as §1
T2 sequence (P25100 whole entry): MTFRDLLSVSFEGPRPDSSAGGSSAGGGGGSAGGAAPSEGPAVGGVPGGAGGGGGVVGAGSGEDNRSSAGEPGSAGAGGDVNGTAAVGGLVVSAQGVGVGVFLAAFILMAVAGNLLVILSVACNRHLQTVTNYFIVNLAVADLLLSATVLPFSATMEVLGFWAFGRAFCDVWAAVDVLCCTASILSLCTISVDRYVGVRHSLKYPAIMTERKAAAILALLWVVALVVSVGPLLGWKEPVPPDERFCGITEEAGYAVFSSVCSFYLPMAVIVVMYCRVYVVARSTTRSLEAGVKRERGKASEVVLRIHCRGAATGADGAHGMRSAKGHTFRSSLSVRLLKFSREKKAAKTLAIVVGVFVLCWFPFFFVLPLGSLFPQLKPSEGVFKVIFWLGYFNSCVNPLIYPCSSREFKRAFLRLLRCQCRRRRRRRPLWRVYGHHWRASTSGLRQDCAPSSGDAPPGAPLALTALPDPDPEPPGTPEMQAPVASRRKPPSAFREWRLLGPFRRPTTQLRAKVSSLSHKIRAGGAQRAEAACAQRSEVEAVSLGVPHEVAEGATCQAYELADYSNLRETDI

[3] = molecular target: T3, 5-hydroxytryptamine receptor 1A (Homo sapiens, UniProt P08908); experiment: Displacement of [3H]8-OH-DPAT from human cloned 5HT1A receptor expressed in human HeLa cells; type: cell-based
T3 sequence (P08908 whole entry): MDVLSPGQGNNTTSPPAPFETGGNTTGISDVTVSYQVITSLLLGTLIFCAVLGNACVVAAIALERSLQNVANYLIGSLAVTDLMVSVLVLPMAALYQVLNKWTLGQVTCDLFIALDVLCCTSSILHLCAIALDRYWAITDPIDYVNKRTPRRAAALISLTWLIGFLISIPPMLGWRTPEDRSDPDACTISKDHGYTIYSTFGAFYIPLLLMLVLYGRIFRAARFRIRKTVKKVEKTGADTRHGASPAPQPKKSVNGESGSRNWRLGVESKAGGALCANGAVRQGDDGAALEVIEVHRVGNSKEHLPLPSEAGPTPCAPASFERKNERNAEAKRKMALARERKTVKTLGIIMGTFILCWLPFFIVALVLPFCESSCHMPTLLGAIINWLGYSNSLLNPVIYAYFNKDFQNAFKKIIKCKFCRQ

[4] = molecular target: T4, Alpha-1B adrenergic receptor (Rattus norvegicus) (UniProt P15823); experiment: Antagonist activity at alpha1B adrenoceptor in Wistar rat spleen assessed as inhibition of (-)-phenylephrine-induced contraction after 30 mins; type: functional, tissue-based
T4 sequence (whole entry): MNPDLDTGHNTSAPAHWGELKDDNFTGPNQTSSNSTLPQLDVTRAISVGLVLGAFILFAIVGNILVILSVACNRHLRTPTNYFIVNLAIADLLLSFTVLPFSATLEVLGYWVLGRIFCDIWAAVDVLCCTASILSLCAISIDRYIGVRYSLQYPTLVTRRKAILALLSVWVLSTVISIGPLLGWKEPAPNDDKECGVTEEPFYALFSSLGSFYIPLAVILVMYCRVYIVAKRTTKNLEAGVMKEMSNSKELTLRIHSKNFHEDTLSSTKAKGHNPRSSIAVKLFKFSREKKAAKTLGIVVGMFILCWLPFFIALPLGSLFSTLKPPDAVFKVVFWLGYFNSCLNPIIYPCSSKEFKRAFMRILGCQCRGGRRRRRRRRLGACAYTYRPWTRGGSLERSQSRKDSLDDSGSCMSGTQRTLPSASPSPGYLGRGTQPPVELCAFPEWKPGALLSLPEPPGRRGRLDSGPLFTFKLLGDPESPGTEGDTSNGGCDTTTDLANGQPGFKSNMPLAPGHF

[5] = molecular target: T5, Alpha-1D adrenergic receptor (Rattus norvegicus) (UniProt P23944); experiment: Antagonist activity at Alpha-1D adrenoceptor in Wistar rat thoracic aorta assessed as inhibition of (-)-noradrenaline-induced contraction after 30 mins; type: functional, tissue-based
T5 sequence (whole entry): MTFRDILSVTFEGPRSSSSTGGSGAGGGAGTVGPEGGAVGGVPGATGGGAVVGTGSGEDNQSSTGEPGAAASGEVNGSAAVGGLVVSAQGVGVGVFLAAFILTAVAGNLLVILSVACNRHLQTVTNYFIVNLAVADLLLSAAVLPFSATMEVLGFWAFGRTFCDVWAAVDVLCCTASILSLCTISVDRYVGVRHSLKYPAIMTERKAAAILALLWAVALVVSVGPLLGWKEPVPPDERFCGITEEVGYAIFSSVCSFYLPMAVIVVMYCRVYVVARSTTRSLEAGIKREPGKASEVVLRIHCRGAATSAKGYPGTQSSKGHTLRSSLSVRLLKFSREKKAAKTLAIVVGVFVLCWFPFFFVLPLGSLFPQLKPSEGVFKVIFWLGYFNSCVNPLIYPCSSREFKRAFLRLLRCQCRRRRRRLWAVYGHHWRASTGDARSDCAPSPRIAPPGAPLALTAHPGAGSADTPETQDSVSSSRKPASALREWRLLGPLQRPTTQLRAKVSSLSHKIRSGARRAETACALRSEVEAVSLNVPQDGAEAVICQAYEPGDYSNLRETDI

PC-3 = experiment: Cytotoxicity against human PC3 cells after 48 hrs by SRB assay; type: functional; conditions: for GI50 / TGI / CC50: PC-3, 48 h; for CC50: read-out: LC50 (the source's name)
Outline: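 PC-3 human prostate cancer cells. Growth measured by sulforhodamine B staining following the NCI protocol. […] Values are means of quadruplicate determinations ± standard error (n = 5).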

SMILES | Ki [1] [nM] | Ki [2] [nM] | Ki [3] [nM] | pKb [4] | pKb [5] | GI50 (PC-3) [nM] | TGI (PC-3) [nM] | CC50 (PC-3) [nM] | Activity (PC-3)
COc1ccccc1OCCNC[C@@H]1CO[C@H](c2ccccc2)CO1 (relative stereo) | 263 | 16.2 | 3.47 | 6.89 | 6.84 | 199000 | 251000 | > 300000 | 
COc1cccc(OC)c1OCCNC[C@@H]1CO[C@@H](c2ccccc2)CO1 (relative stereo) | > 1000 | > 1000 | 234 | 7.02 | 7.26 | 29000 |  |  | inactive
COc1ccccc1OCCNC[C@@H]1COCC(c2ccccc2)(c2ccccc2)O1 | 56.2 | 1.15 | 0.661 | 6.86 | 8.32 | 6300 | 15400 | 35100 | 
COc1cccc(OC)c1OCCNC[C@@H]1COC[C@H](c2ccccc2)O1 (relative stereo) | > 1000 | > 1000 | > 1000 | 5.84 | 6.55 | 79400 | 178000 | 282000 | 
COc1ccccc1OCCNC[C@@H]1COC[C@@H](c2ccccc2)O1 (relative stereo) | 302 | 31.6 | 6.03 | 7.96 | 7.83 | 199000 | 251000 | > 300000 | 
c1ccc(OCCNC[C@@H]2COC[C@@H](c3ccccc3)O2)cc1 (relative stereo) | > 1000 | 155 | 52.5 | 6.88 | 6.38 | 158000 | 223000 | > 300000 | 
c1ccc(OCCNC[C@@H]2COC[C@H](c3ccccc3)O2)cc1 (relative stereo) | > 1000 | 72.4 | 53.7 | 7.12 | 6.77 | 158000 | 223000 | 281000 | 
COc1cccc(OC)c1OCCNC[C@@H]1COCC(c2ccccc2)(c2ccccc2)O1 | 324 | 66.1 | 1.41 | 6.24 | 7.22 | 25100 | 31600 | 35000 | 
COc1ccccc1OCCNC[C@@H]1COC(c2ccccc2)(c2ccccc2)CO1 | 74.1 | 102 | 7.59 | 6.81 | 7.71 | 7800 | 16100 | 35800 | 
COc1ccccc1OCCNC[C@@H]1CO[C@@H](c2ccccc2)CO1 (relative stereo) | 282 | 97.7 | 38.9 | 7.44 | 7.48 | 30100 |  |  | inactive
c1ccc(OCCNC[C@@H]2COCC(c3ccccc3)(c3ccccc3)O2)cc1 | 120 | 3.63 | 0.589 | 7.84 | 7.6 | 1000 | 3900 | 6200 | 
COc1cccc(OC)c1OCCNC[C@@H]1CO[C@H](c2ccccc2)CO1 (relative stereo) | > 1000 | > 1000 | 257 | 6.7 | 6.08 | 199000 | 251000 | > 300000 | 
COc1ccccc1OCCNC[C@@H]1COC[C@H](c2ccccc2)O1 (relative stereo) | 269 | 43.7 | 4.17 | 7.4 | 7.2 | 79000 | 158000 | 251000 | 
COc1cccc(OC)c1OCCNC[C@@H]1COC(c2ccccc2)(c2ccccc2)CO1 | 126 | 170 | 229 | 5.74 | 7.38 | 19900 | 31600 | 40000 | 
c1ccc(OCCNC[C@@H]2CO[C@H](c3ccccc3)CO2)cc1 (relative stereo) | > 1000 | 355 | 25.7 | 6.68 | 7.05 | 190000 | 239000 | > 300000 | 
c1ccc(OCCNC[C@@H]2CO[C@@H](c3ccccc3)CO2)cc1 (relative stereo) | > 1000 | > 1000 | 148 | 6.97 | 6.56 | 177000 | 252000 | > 300000 | 
c1ccc(OCCNC[C@@H]2COC(c3ccccc3)(c3ccccc3)CO2)cc1 | 141 | 126 | 37.2 | 6.28 | 7.19 | 9900 | 19400 | 45200 | 
COc1cccc(OC)c1OCCNC[C@@H]1COC[C@@H](c2ccccc2)O1 (relative stereo) | > 1000 | > 1000 | 417 | 5.75 | 7.11 | 112000 | 199000 | 288000 | 
